Assay results pooled from the literature.
Cell line: K562
Read-out: cell growth or viability

| SMILES | assay | conditions | measurement | result |
| --- | --- | --- | --- | --- |
| COc1cccc(Oc2ccccc2NC(=O)CNC(=O)c2cccc3ccccc23)c1 | SRB | 48 h | GI50 | 0.129 µM |
| CNC(=O)c1cc(OC)cc2c(N3CCc4c(cc(Cn5ccnc5)cc4-c4cn(C)nc4C(F)(F)F)C3=O)ccnc12 | ATP luminescence | 5 days | GI50 | 9.7 µM |
| COC(=O)CCC1=CC2C=CC=CC1C2C1CCCCC1=O (centres unmarked) | flow cytometry | – | IC50 | 62 nM |
| COc1ccc2nccc(N3CCc4c(cc(Cn5ccnc5)cc4-c4cn(C)nc4C(F)(F)F)C3=O)c2c1 | ATP luminescence | 5 days | GI50 | 13 µM |
| COc1ccc(C(=O)/C=C/c2cccc3ccccc23)cc1S(N)(=O)=O | SRB | 48 h | GI50 | 1.7 µM |
| CCCCCCCCC1=CC2C=CC=CC1C2C1CCCCC1=O (centres unmarked) | flow cytometry | – | IC50 | 41 nM |
| COc1ccc(C(=O)/C=C/c2ccc3c(c2)OCCO3)cc1S(N)(=O)=O | SRB | 10 µM | inhibition | 83% |
| COc1ccccc1S(=O)(=O)Nc1ccc2c(c1)CN(C)C(=O)N2 | ATP luminescence | – | GI50 | > 20 µM |
